# In the library only some 2.1% were active in any assay of this set; here they are far more common.
# MT1-MMP txn act – MT1-MMP promoter reporter activation – cell-based, luciferase luminescence, primary screen. HT1080 MT1-MMP promoter luciferase reporter, overnight; hits give high values. 86,000 tested, 0.16% active. activation factor at 10 µM. AID 750, 2007;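 active = activation factor of at least 2 for MT1-MMP transcription at 10 µM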
# RORa activator – activators of orphan receptor RORA, primary screen, cell-based, luminescence; 65,000 tested, 1.5% active; AID 560, 2006; activation, % at 10 µM; Nuclear receptor ROR-alpha (Homo sapiens), P35398; CHO-K1 Gal4-RORA LBD luciferase reporter; percent increase over mock-subtracted basal signal;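 active = activation above the mean of all tested compounds plus 3 SD, cut at about 49% in these data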;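 also: 0% = DMSO-treated RORA cells and 100% = added signal equal to DMSO minus mock-transfected cells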
# TNAP act DEA – human TNAP enzyme activators, primary screen, biochemical, luminescent, intermediate phosphate acceptor level; activation factor at 20 µM; Alkaline phosphatase, tissue-nonspecific isozyme (Homo sapiens), P05186; purified TNAP, CDP-star luminescence, 100 mM DEA, 30 min; hits give high values; scale: 0 levamisole-inhibited, 1 vehicle-only enzyme; 64,000 tested, under 10 active;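 active = activation factor of at least 2 at 20 µM, relative to controls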
# Target sequence (P05186 whole entry, looked up): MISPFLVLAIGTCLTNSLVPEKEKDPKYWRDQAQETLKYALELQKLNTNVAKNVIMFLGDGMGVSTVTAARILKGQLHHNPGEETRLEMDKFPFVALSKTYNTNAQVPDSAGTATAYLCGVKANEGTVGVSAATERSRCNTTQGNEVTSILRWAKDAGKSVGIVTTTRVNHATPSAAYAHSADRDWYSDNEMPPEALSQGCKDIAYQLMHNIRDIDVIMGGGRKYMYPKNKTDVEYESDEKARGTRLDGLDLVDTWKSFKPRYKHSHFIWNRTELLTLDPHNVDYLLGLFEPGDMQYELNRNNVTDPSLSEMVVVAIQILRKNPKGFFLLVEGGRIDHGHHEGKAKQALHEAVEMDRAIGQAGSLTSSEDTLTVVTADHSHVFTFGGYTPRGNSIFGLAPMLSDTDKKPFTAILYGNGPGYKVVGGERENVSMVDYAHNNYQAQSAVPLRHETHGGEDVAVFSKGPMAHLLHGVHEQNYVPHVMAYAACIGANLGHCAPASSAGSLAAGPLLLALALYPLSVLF
# Mac1 fbg enh – enhancers of CD11b/CD18 adhesion to fibrinogen, primary screen, K562 cells, luminescence | 93,000 tested, 0.07% active | ATPlite luminescence | activation, % at 10 µM;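 active = 10 µM primary screen giving 50% or more activity, confirmed by 40% or more on retest at that dose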
# SF-1 act – activators of human SF-1, primary screen, cell-based, CHO-K1, Gal4-SF-1 LBD, luciferase luminescence; Steroidogenic factor 1 (Homo sapiens), Q13285; CHO-K1 Gal4-SF-1 LBD luciferase reporter; % increase over DMSO SF-1-specific signal; activation, % at 10 µM; 65,000 tested, 1.9% active;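 active = activation above the mean activation of all tested compounds plus 3 SD, cut at about 50% in these data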
#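 material = CHO-K1 cells with Gal4–hSF-1 LBD chimera plus Gal4-driven luciferase | compound = 10 µM single point, 1% DMSO | incubation = 20 h compound exposure at 37 °C after 1 h cell settling | measured by = SteadyLite luciferase luminescence | evaluation = percent activation relative to DMSO median and mock-transfected background | control set = DMSO negative control and −SF1 background wells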
# Mac1 fbg inh – inhibitors of CD11b/CD18 adhesion to fibrinogen, primary screen, K562 cells, luminescence | Integrin beta-2 (Homo sapiens) + Integrin alpha-M (Homo sapiens), P05107+P11215 | ATPlite luminescence; Mn2+ added to activate the integrin | inhibition, % at 10 µM | 93,000 tested, 0.54% active | AID 1497, 2009;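 active = primary inhibition of 50% or more at 10 µM, then 40% or more on retest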
# Numbers without * were called inactive; . = not tested or not shown.
SMILES,MT1-MMP txn act,RORa activator,TNAP act DEA,Mac1 fbg enh,SF-1 act,Mac1 fbg inh
Cc1cc(C(=O)NC2=NCCS2)cs1,0.9,43,0.9,.,53*,.
Nn1c(Nc2ccccc2)nc2ccccc21,1.4,50*,0.9,-2,42,-2
Brc1ccc(-c2nnc(-c3cccc(Br)c3)o2)cc1,1.4,.,.,-2,.,11
N#Cc1c(/N=C/c2ccco2)sc2c1CCCCC2,1,45,1,-4,82*,79
O=C(c1ccccc1)c1nc2ccccc2n(CCCn2c(=O)c(C(=O)c3ccccc3)nc3ccccc32)c1=O,1.2,.,.,132*,.,-10
COc1ccc2nc(NC(=O)c3ccc4ncsc4c3)sc2c1,1.6,54*,1,29,61*,33
COc1cccc(C(=O)Nc2ccccc2)c1,1.4,.,.,0,.,14
C/C(=N\O)c1ccc2[nH]ccc2c1,1.4,32,0.9,.,17,.
Cc1cc(NO)nc(-c2ccc(Br)cc2)n1,1.7,59*,0.9,-6,64*,1
Cc1c(Cl)cccc1NC(=O)CCC(=O)N/N=C/c1ccc[nH]1,.,.,.,7,.,-3
COc1ccc2[nH]c(=O)c(CN(Cc3ccccc3)Cc3nnnn3CC3CCCO3)cc2c1 (centres undefined),1,83*,0.9,-3,57*,8
Cc1ccc(-n2ncc3c(NCc4ccccc4)ncnc32)cc1,1.4,61*,0.9,-8,62*,2
CCCCCCn1ccc(=N)cc1,1,-12,0.9,-5,12,56*
C=CCn1c(SCC(=O)c2[nH]c(C)c(C(=O)OC)c2C)nc2scc(-c3ccc(OC)c(OC)c3)c2c1=O,.,.,.,60,.,-6
COc1ccc(-c2cn3ccc4ccccc4c3n2)cc1,2.5*,.,.,.,.,.
CCc1ccc(CNC(=O)c2cc3c(C)nc4ccccc4c3o2)cc1,.,.,.,-8,.,94*
CCCCNC(=O)c1cc(-c2ccc(F)cc2)on1,1.4,72*,0.9,.,47,.
COc1ccc(-c2nc3ccccc3c(C(=O)Nc3ccc(S(=O)(=O)Nc4cc(C)on4)cc3)c2C)cc1,.,.,.,5,.,-2
Cc1cnc(NC(=O)CSc2nnc(-c3ccccc3)o2)s1,1.2,21,0.9,.,88*,.
Cc1cnc(C(=O)Nc2nnc(C(C)C)s2)cn1,1.6,33,0.9,2,68*,-42
CCCC[C@@H]1C[C@H]1C(NC(=O)c1cccs1)c1ccc(-c2ccccc2)cc1 (some centres undefined),1.3,.,.,.,.,.
CCOC(=O)N1CCN(C(=O)C2CCCN(c3nc4ccc(OCC)cc4s3)C2)CC1 (centres undefined),1.2,34,0.9,-2,-12,3
COCCNC(=O)CSC1=N/C(=C/c2ccc(Cl)c(Cl)c2)C(=O)N1c1ccccc1F,.,.,.,8,.,16
CC(C)(C)C(=O)NC(c1ccc(Cl)cc1)[C@]1(C)C[C@H]1C1CCCCC1 (some centres undefined),1.3,.,.,.,.,.
C=CCSc1n[nH]c(-c2ccc(OC)cc2)n1,1.4,63*,0.4,-2,68*,-23
SMILES,MT1-MMP txn act,RORa activator,TNAP act DEA,Mac1 fbg enh,SF-1 act,Mac1 fbg inh
COCCCn1cnc2oc3nc4ccccc4nc3c2c1=O,1.1,50*,0.9,-1,34,4
CCCC(=O)Nc1nc2ccc(OCC)cc2s1,1.5,49*,0.9,-6,50*,6
C/C(N)=C(/C#N)C(=O)CSc1nnc(Nc2cccc(C)c2)s1,1.6,36,0.8,.,69*,.
O=C(Nc1ccc2c(c1)OCCO2)NC12CC3CC(CC(C3)C1)C2,1.7,77*,0.9,-1,75*,38
Cc1ccccc1Cn1c(=O)n(CCCC(=O)NCc2ccco2)c(=O)c2ccccc21,1,-1,1,.,25,.
O=C(CSc1ncnc2ccccc12)N1CCCC1,1.4,55*,1,-2,18,10
O=C(c1ccco1)N1CCn2c1nc1ccccc12,1.7,62*,0.9,.,41,.
COC(=O)N1C2(C=CC1(C)C(=O)NCc1ccc(N(C)C)cc1)CCCCC2 (centres undefined),1,.,.,.,.,.
Cc1sc2nc(CN3CCCCC3)nc(Cl)c2c1C,.,.,.,-2,.,5
COc1ccc(NC(=O)NCCN2C(=O)C3C4C=CC(C4)C3C2=O)cc1 (centres undefined),1.5,66*,0.8,2,30,-4
COc1cc(NC(=O)c2cc3nc(C)cc(C)n3n2)c(OC)cc1Cl,1.1,86*,0.9,9,58*,-1
Cc1ccc(S(=O)(=O)Nc2ccccc2CNc2cccc(C)n2)cc1,.,.,.,2,.,13
C=CCNC(=O)c1ccccc1NC(=O)Cc1ccccc1[N+](=O)[O-],.,.,.,-1,.,-2
Cn1c(SCC#N)nnc1-c1ccc2c(c1)OCO2,1.2,.,.,.,.,.
NC(=O)c1c(NC(=O)c2ccccc2)sc2c1CCc1ccccc1-2,1.6,.,.,-1,.,-1
COc1ccc(C(=O)Nc2ccc3c(c2)nc2n3CCSC2)cc1,1.3,26,0.9,-3,57*,-7
CC(C)OC1=C(OC(C)C)C(O)(C#CCN(C(=O)/C=C/c2ccccc2)C(C)(C)C)C1=O (centres undefined),1.1,.,.,.,.,.
c1csc(-c2nnsc2-c2nc3ccccc3[nH]2)c1,1.3,10,1,0,21,-4
CCOc1ccc(N2C(=O)c3ccccc3C2O)cc1 (centres undefined),1.2,11,0.9,5,69*,-4
c1ccn2cc(CSc3nnc4ccccn34)nc2c1,1.6,57*,1,4,58*,-13
CCCC(C)NCC(=O)Nc1ccccc1-c1ccccc1 (centres undefined),.,.,.,-3,.,4
O=S(=O)(Nc1nc2ccccc2nc1Nc1ccc2c(c1)OCO2)c1ccccc1,.,.,.,6,.,-1
Cc1ccc2nc(-c3ccc(S(=O)(=O)N4CCOCC4)cc3)cn2c1,1,-24,0.9,4,-7,0
Cn1c(SCc2nc(-c3ccccc3)no2)nnc1-c1ccco1,1.1,.,.,.,.,.
O=C(Nc1ccccc1)c1cnc[nH]1,1.5,28,0.9,2,57*,-4
COc1ccc(NC(=O)NCc2cccn2C)c(OC)c1,1,-5,.,.,16,.
Cc1ccc(OCCCCn2cnc3ccccc32)c(C)c1,1.4,.,.,-9,.,86*
CC(C)(C)[Si](C)(C)c1c2c(nc3ccc(OCc4ccccc4)cc13)-c1cccc(=O)n1C2,1.1,.,.,.,.,.
COc1cc(NC(=O)CN(C)C2CCCCC2)c(C)cc1[N+](=O)[O-],.,.,.,-1,.,-5

# Screening results as filed in PubChem BioAssay.
